According to PubChem BioAssay AID651935 (Vanderbilt Specialized Chemistry Center, 2012):
Active and inactive are the calls of the source. How the calls were made is not given here.

Target: Muscarinic acetylcholine receptor M4 (Rattus norvegicus) (UniProt P08485)
Test: rat M4 positive allosteric modulation check – CHO cells, calcium flux, selectivity assay for M5 PAM discovery project (AID 651935)
How it was run: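 Material: Rat M4/Gqi5 CHO-K1 cells | Medium: HBSS plus HEPES and probenecid, pH 7.4 | Probe or stimulus: Acetylcholine EC20 | Compound dosing: 0.3% DMSO final | Times: Acetylcholine stimulation 50 s, calcium read at 25 °C | Detection: Calcium mobilization by Fluo-4 AM fluorescence | Read-out basis: % of maximal acetylcholine response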

Sequence of Muscarinic acetylcholine receptor M4 (Rattus norvegicus) (P08485 whole entry, looked up): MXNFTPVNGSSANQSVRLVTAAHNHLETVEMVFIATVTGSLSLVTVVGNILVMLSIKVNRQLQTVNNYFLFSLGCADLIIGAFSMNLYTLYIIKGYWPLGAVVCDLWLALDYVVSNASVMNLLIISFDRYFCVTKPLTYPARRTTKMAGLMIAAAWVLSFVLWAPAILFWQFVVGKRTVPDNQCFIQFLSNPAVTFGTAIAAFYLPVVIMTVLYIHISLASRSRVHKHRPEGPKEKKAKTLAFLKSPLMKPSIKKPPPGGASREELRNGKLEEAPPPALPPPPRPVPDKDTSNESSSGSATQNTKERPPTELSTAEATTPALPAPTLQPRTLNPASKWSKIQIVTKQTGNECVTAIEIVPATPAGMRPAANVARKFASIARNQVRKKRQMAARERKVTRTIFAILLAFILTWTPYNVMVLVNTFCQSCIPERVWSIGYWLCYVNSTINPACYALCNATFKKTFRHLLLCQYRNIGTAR

O=C1C(=O)N(CCOc2ccccc2)c2ccc(OC(F)(F)F)cc21
outcome: inactive
